Source: PubChem (several laboratories)
A selection: hits, their analogues and other compounds. The true share with any hit is near 2.5%.
TRPC6 inhibitor: blocks the mouse TRPC6 cation channel. Q61143. HEK293-TRPC6, membrane potential dye, ACh-evoked depolarization; stronger effect = lower value. B-score at 10 µM. 310,000 compounds, 1.1% hits. AID 2553;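 active = B-score under library mean minus 3 SD, initial fluorescence not abnormally high, positive integrated signal ratio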;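 note: B-score derived from integrated fluorescence ratio over the kinetic read; more negative B-score means stronger inhibition of depolarization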
TRPC4 potent: allosterically enhances the mouse TRPC4 cation channel; 310,000 compounds, 0.42% hits; B-score at 10 µM; HEK293 TRPC4beta/mu-opioid, DAMGO EC20, Fluo-4 Ca2+ flux; stronger effect = higher value;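 active = B-score of calcium response area above 5 SD of library B-scores, with initial fluorescence ratio within 5 SD of library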;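 note: B-score of integrated fluorescence ratio over time as area under calcium response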
Target sequence (Q9QUQ5 whole entry, looked up): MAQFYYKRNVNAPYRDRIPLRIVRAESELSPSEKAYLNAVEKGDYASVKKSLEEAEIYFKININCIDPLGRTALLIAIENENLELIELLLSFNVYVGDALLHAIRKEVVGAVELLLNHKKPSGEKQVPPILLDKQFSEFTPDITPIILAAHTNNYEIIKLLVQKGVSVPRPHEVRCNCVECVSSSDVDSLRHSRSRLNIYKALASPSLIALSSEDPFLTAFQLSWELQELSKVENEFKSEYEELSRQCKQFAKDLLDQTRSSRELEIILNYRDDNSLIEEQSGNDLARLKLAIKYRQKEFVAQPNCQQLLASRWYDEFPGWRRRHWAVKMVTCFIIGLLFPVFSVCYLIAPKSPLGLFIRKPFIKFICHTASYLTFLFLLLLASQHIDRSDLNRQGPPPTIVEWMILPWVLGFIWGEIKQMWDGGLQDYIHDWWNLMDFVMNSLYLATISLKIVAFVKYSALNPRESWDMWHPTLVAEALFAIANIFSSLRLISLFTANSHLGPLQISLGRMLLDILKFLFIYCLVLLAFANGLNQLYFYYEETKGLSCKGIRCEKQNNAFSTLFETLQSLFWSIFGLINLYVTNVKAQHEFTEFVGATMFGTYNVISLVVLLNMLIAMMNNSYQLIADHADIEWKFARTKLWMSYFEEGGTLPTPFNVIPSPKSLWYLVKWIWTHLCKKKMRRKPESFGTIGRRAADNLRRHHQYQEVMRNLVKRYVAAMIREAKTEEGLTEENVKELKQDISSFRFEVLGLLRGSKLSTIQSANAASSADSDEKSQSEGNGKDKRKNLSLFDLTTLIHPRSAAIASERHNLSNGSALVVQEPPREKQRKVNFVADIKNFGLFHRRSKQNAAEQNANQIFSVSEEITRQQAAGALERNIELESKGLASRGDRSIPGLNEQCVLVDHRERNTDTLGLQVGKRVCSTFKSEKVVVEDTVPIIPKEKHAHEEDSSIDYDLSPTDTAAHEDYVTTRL
TRPC4 block: TRPC4 (mouse) channel inhibition. 300,000 compounds, 0.39% hits. HEK293 TRPC4beta/mu-opioid, DAMGO-evoked Fluo4 calcium flux; stronger effect = lower value. Q9QUQ5. B-score at 10 µM. AID 2247;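 active = B-score over 3 SD under the library average, no early fluorescence shift, positive overall ratio signal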
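test system = HEK293 cells with stable TRPC4beta plus mu-opioid receptor expression | detection = Fluo4 Ca2+ flux fluorescence | read-out = integrated fluorescence ratio relative to baseline, converted to per-well B score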
DSG3 Ab inh: blocks pemphigus antibody binding to human desmoglein-3; P32926; DSG3-coupled beads, scFv-anti-DSG3-GFP binding, flow cytometry; stronger effect = lower value; binding (percent of control), % at 10 µM; 310,000 compounds, 0.48% hits; AID 588358;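 active = binding more than 3 SD below its plate's average and above zero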
TRPC4 agonist: opens the mouse TRPC4 cation channel; B-score at 10 µM; 310,000 compounds, 0.49% hits; Q9QUQ5; HEK293 TRPC4beta/mu-opioid, Fluo4 calcium fluorescence; stronger effect = higher value; AID 2237;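 active = B-score above 5 SD of library B-scores, and initial fluorescence ratio not above library mean plus 5 SD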;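 note: positive B-score marks a calcium rise read as TRPC4 activation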
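Assay system: HEK293 stable line with TRPC4beta plus mu-opioid receptor; schedule: 45 min room-temperature Fluo4 loading, 110 s read; technique: kinetic Fluo4 calcium fluorescence; evaluation: integrated baseline-normalised fluorescence ratio, converted to per-well B score; controls: buffer (low) and maximal DAMGO (high)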
TRPC6 act: activators of mouse TRPC6 channel; HEK293-TRPC6 membrane potential dye fluorescence; stronger effect = higher value; 310,000 compounds, 0.13% hits; B-score at 10 µM; AID 2550;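 active = B-score of the integrated fluorescence ratio above library mean plus 3 SD, and starting fluorescence ratio within library mean plus 5 SD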;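 note: higher score means more depolarization so channel activation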
TRPC4 sel inh 2: second check of whether TRPC6 inhibitors also affect mouse TRPC4 | shares compounds with TRPC6 inhibitor | HEK293 TRPC4/MOR, membrane potential dye fluorescence; channel activated by saturating DAMGO dose | inhibition, % at 10 µM | 920 compounds, 42% hits | AID 2776;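 active = compounds whose fluorescence signal differed from control wells by over 3 SD, either direction, in both duplicate plates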
TRPC4 spec: selectivity of TRPC6 inhibitors: effect on mouse TRPC4; shares compounds with TRPC6 inhibitor; HEK293 TRPC4/mu-opioid, membrane potential fluorescence; 920 compounds, 61% hits; AID 2777; activity change, negative = inhibition, % at 10 µM;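 active = rise or fall in signal beyond 3 SD of buffer-only wells in both replicate plates, either sign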;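 note: integrated kinetic ratio of fluorescence range over baseline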
HEK293 MPD ctr 2-1: parental HEK293 nonspecific activity of TRPC6 inhibitors, second screen; shares compounds with TRPC6 inhibitor; parental HEK293 membrane potential dye fluorescence; maximal acetylcholine challenge after compound addition; signal change vs control, % at 10 µM; 920 compounds, 31% hits; AID 2779;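 active = membrane potential signal moving either way by over 3 SD of the maximum-effect control, in both duplicate plates, meaning non-specific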
HEK293 MPD ctr-1: checks TRPC6 inhibitor effects in parental HEK293 cells; AID 2780; 920 compounds, 60% hits; membrane potential signal change, % at 10 µM; parental HEK293 membrane potential dye fluorescence; shares compounds with TRPC6 inhibitor;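 active = membrane potential signal shifting up or down by more than 3 SD of buffer-only wells, on both duplicate plates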
HEK293 MPD ctr-2: parental HEK293 nonspecific activity of TRPC6 modulators. shares compounds with TRPC6 inhibitor. membrane potential dye fluorescence. AID 488924. membrane potential signal change, % at 10 µM. 2,400 compounds, 51% hits;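 active = membrane potential signal moves up or down beyond 5 SD from buffer-only wells, on both duplicate plates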
HEK293 MPD ctr 2-2: second check of TRPC6 modulator effects in parental HEK293 cells; shares compounds with TRPC6 inhibitor; inhibition, % at 10 µM; 2,400 compounds, 14% hits; membrane potential dye fluorescence; after compound, maximal acetylcholine stimulation;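 active = membrane potential signal drops by more than 5 SD from the mean control signal, in both duplicate plates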;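 note: plate controls were acetylcholine ECmax control wells for no effect and buffer only wells for full effect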
TRPC4/MOR mod: tests whether TRPC6 modulators also affect mouse TRPC4; shares compounds with TRPC6 inhibitor; 2,400 compounds, 69% hits; AID 488927; HEK293 TRPC4/mu-opioid, membrane potential fluorescence; percent change from control (negative = decrease, positive = increase), % at 10 µM;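 active = membrane potential signal moved up or down beyond 5 SD of buffer control wells, in both duplicate plates, actives on both sides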;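 note: plate controls were assay buffer wells for no effect and DAMGO maximal-effect wells for full effect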
TRPC4 ctr inh 2: second check of whether TRPC6 modulators also affect mouse TRPC4; shares compounds with TRPC6 inhibitor; HEK293 TRPC4/mu-opioid, membrane potential dye fluorescence; stimulated with maximal-effect DAMGO; inhibition, % at 10 µM; 2,400 compounds, 55% hits; AID 488928;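 active = drop in membrane potential signal beyond 5 SD of the control wells in both duplicate plates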;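 note: TRPC4 counter screen for TRPC6 hits run under conditions tuned for TRPC6 not TRPC4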
TRPC6 inh conf: mouse TRPC6 inhibitor confirmation. shares compounds with TRPC6 inhibitor. 3,300 compounds, 43% hits. HEK293-TRPC6, membrane potential dye, ACh-evoked depolarization. inhibition, % at 10 µM;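 active = fluorescence ratio falls more than 5 SD below the full-stimulation control mean, in both duplicate runs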;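 note: integrated fluorescence ratio of peak minus minimum over baseline after agonist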
TRPC6 act conf: mouse TRPC6 activator confirmation; 2,800 compounds, 11% hits; HEK293-TRPC6 membrane potential dye fluorescence, FDSS; shares compounds with TRPC6 inhibitor; activation, % at 10 µM;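 active = ratio signal rise beyond 5 SD above unstimulated control wells' mean, seen in both duplicate runs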;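 note: plate controls were buffer EC0 wells for no effect and acetylcholine ECmax response for full effect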
Active calls of the source: *.

For NS(=O)(=O)c1ccc(CCNC(=O)c2cnccn2)cc1 the results were TRPC6 inhibitor inactive, TRPC4 potent inactive, TRPC4 block inactive, DSG3 Ab inh 99, TRPC4 agonist inactive and TRPC6 act inactive.
Screening CCCCCCCCCCn1ccc(=N)cc1 returned TRPC6 inhibitor -9.1*, TRPC4 potent inactive, TRPC4 block inactive, DSG3 Ab inh 105, TRPC4 agonist inactive, TRPC6 act inactive, TRPC4 sel inh 2 inactive, TRPC4 spec inactive, HEK293 MPD ctr 2-1 inactive, HEK293 MPD ctr-1 inactive, TRPC6 inh conf 56%* and TRPC6 act conf inactive.
O=C(COc1ccc2c3c(c(=O)oc2c1)CCCC3)N[C@@H](Cc1ccccc1)C(=O)O was read as TRPC6 inhibitor inactive, TRPC4 potent inactive, TRPC4 block inactive, DSG3 Ab inh 109, TRPC4 agonist inactive and TRPC6 act inactive.
`O=C(NCc1ccc2c3c(cccc13)C(=O)N2)c1cccs1` gave TRPC6 inhibitor inactive, TRPC4 potent inactive, TRPC4 block inactive, DSG3 Ab inh 98, TRPC4 agonist inactive and TRPC6 act inactive.
For CCCCC1CN2CCc3c([nH]c4ccccc34)C2(C)C1 (configuration not stated) the results were TRPC6 inhibitor inactive, TRPC4 potent inactive, TRPC4 block inactive, DSG3 Ab inh 119, TRPC4 agonist inactive and TRPC6 act inactive.
For CNS(=O)(=O)c1cccc(C(=O)OCc2cc(=O)oc3c(C)c(O)ccc23)c1 the results were TRPC6 inhibitor -6.3*, TRPC4 potent inactive, TRPC4 block inactive, DSG3 Ab inh 100, TRPC4 agonist inactive, TRPC6 act inactive, HEK293 MPD ctr-2 inactive, HEK293 MPD ctr 2-2 inactive, TRPC4/MOR mod inactive, TRPC4 ctr inh 2 54%*, TRPC6 inh conf inactive and TRPC6 act conf inactive.
COc1cccc(NS(=O)(=O)c2ccc(C)c(C(=O)N3CCCCC3)c2)c1 was read as TRPC6 inhibitor inactive, TRPC4 potent inactive, TRPC4 block inactive, DSG3 Ab inh 111, TRPC4 agonist inactive and TRPC6 act inactive.
CC(C)=CCCC(C)CN1CCC(n2nccc2NC(=O)c2ccc3c(c2)OCO3)CC1 (configuration not stated) was read as TRPC6 inhibitor -7.3*, TRPC4 potent inactive, TRPC4 block inactive, DSG3 Ab inh 100, TRPC4 agonist inactive, TRPC6 act inactive, TRPC4 sel inh 2 36%*, TRPC4 spec 6.8%*, HEK293 MPD ctr 2-1 268%*, HEK293 MPD ctr-1 10%*, TRPC6 inh conf 56%* and TRPC6 act conf inactive.
`Cc1ccccc1C(=O)NCCSc1ccccc1` gave TRPC6 inhibitor -7.5*, TRPC4 potent inactive, TRPC4 block inactive, TRPC4 agonist inactive, TRPC6 act inactive, TRPC4 sel inh 2 inactive, TRPC4 spec 3.9%*, HEK293 MPD ctr 2-1 inactive, HEK293 MPD ctr-1 2.1%*, TRPC6 inh conf inactive and TRPC6 act conf inactive.
Screening Cc1onc(-c2ccccc2Cl)c1C(=O)Nc1nnc(Cc2ccc(Cl)cc2)s1 returned TRPC6 inhibitor -6.6*, TRPC4 potent inactive, TRPC4 block inactive, TRPC4 agonist inactive, TRPC6 act inactive, TRPC4 sel inh 2 inactive, TRPC4 spec inactive, HEK293 MPD ctr 2-1 inactive, HEK293 MPD ctr-1 inactive, TRPC6 inh conf inactive and TRPC6 act conf inactive.
For CCOC(=O)N1CCC(NC2CCCCCCC2)CC1 the results were TRPC6 inhibitor -8.5*, TRPC4 potent inactive, TRPC4 block inactive, DSG3 Ab inh 98, TRPC4 agonist inactive, TRPC6 act inactive, TRPC4 sel inh 2 inactive, TRPC4 spec inactive, HEK293 MPD ctr 2-1 inactive, HEK293 MPD ctr-1 3.0%* and TRPC6 inh conf inactive.
`COc1cc2cc(C)c(SCC(=O)N3CCN(C(=O)c4ccco4)CC3)nc2cc1OC` gave TRPC6 inhibitor inactive, TRPC4 potent inactive, TRPC4 block inactive, DSG3 Ab inh 101, TRPC4 agonist inactive and TRPC6 act inactive.
`CCCn1nnc(NC(=O)c2ccc3c(c2)OCO3)n1` gave TRPC6 inhibitor inactive, TRPC4 potent inactive, TRPC4 block inactive, DSG3 Ab inh 104, TRPC4 agonist inactive and TRPC6 act inactive.
Screening O=C(CNC1CCCCC1)Nc1cc(S(=O)(=O)N2CCOCC2)ccc1Cl returned TRPC6 inhibitor inactive, TRPC4 potent inactive, TRPC4 block inactive, DSG3 Ab inh 114, TRPC4 agonist inactive and TRPC6 act inactive.
